Calls of active or inactive are those of the source.
Tests used:
Mus musculus [1] = test: Anticonvulsant activity in albino CD-1 mouse assessed as protection against maximal electroshock-induced seizure at 30 to 300 mg/kg, ip measured after 2.0 hrs; format: functional; conditions: for minimal effective dose: CD-1, ip, read-out: MED
Procedure, shortened: (§1)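 Male CD-1 mice (16–26 g), compound suspended in 0.5% methylcellulose/water, i.p. at 30, 100, 300 mg/kg; four mice per group, each used once. Electroconvulsion by electrical stimulus 0.2 s at 50 Hz; protection scored at 0.5 and 2 h. Value is minimum dose showing activity.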

Mus musculus [2] = test: Anticonvulsant activity in ip dosed albino CD-1 mouse assessed as protection against maximal electroshock-induced seizure; format: functional; conditions: CD-1, ip
Procedure, shortened: (§2)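 Quantitative work at time of peak effect previously estimated in screening; groups of six mice given various i.p. doses until ≥3 points within 10–90% seizure protection (MES or scPTZ) or minimal motor impairment on rotarod (10 rpm, failure to hold ≥1 min).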

Mus musculus [3] = test: Anticonvulsant activity in albino CD-1 mouse assessed as protection against maximal electroshock-induced seizure at 30 to 300 mg/kg, ip measured after 0.5 hrs; format: functional; procedure, shortened: as §1
Mus musculus [4] = test: Neurotoxicity in albino CD-1 mouse assessed as motor impairment at 30 to 300 mg/kg mg/kg, ip measured after 2 hrs by rotarod test; format: toxicity, organism-based; conditions: in vivo
Procedure, shortened: (§3)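 Rotarod in male CD-1 mice at 0.5 and 2 h after i.p. 30, 100 or 300 mg/kg (methylcellulose suspension); motor impairment = inability to keep balance on rod turning at 10 rpm for at least 1 min. Minimum neurotoxic dose reported.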

Mus musculus [5] = test: Anticonvulsant activity in ip dosed albino CD-1 mouse assessed as protection against maximal electroshock-induced seizure measured as time to peak effect; format: functional; procedure, shortened: as §2
Mus musculus [6] = test: Anticonvulsant activity in albino CD-1 mouse assessed as protection against subcutaneous pentylenetetrazole-induced seizure at 30 to 300 mg/kg, ip measured after 0.5 hrs; format: functional; conditions: for minimal effective dose: CD-1, 0.5 h, read-out: MED
Procedure, shortened: (§4)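 Male CD-1 mice given compound i.p. (0.5% methylcellulose suspension) at 30, 100, 300 mg/kg, four per group; pentylenetetrazole 85 mg/kg s.c. at 0.5 or 2 h. Absence of clonic convulsions (≥5 s) over 30 min observation counts as protection. Minimum active dose reported.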

Mus musculus [7] = test: Anticonvulsant activity in albino CD-1 mouse assessed as protection against subcutaneous pentylenetetrazole-induced seizure at 30 to 300 mg/kg, ip measured after 2.0 hrs; format: functional; conditions: for minimal effective dose: CD-1, 2 h, read-out: MED; procedure, shortened: as §4
Mus musculus [8] = test: Anticonvulsant activity in ip dosed albino CD-1 mouse assessed as protection against subcutaneous pentylenetetrazole-induced seizure measured as time to peak effect; format: functional; procedure, shortened: as §2
Mus musculus [9] = test: Neurotoxicity in albino CD-1 mouse assessed as motor impairment at 30 to 300 mg/kg mg/kg, ip measured after 0.5 hrs by rotarod test; format: toxicity, organism-based; conditions: in vivo; procedure, shortened: as §3
Mus musculus [10] = test: Anticonvulsant activity in ip dosed albino CD-1 mouse assessed as protection against subcutaneous pentylenetetrazole-induced seizure; format: functional; procedure, shortened: as §2
[11] = Protective index, ratio of TD50 for neurotoxicity in ip dosed albino CD-1 mouse to ED50 for anticonvulsant activity in ip dosed subcutaneous pentylenetetrazole-induced seizure albino CD-1 mouse model; format: toxicity, organism-based; conditions: in vivo, read-out: Ratio TD50/ED50
Procedure, shortened: (§5)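 Protective index computed as TD50 (rotarod) divided by ED50 (MES or scPTZ), both from probit analysis on groups of six i.p.-dosed mice.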

[12] = Neurotoxicity in ip dosed albino CD-1 mouse assessed as motor impairment by rotarod test; format: toxicity, organism-based; conditions: in vivo; procedure, shortened: as §2
[13] = Protective index, ratio of TD50 for neurotoxicity in ip dosed albino CD-1 mouse to ED50 for anticonvulsant activity in ip dosed maximal electoshock-induced seizure albino CD-1 mouse model; format: toxicity, organism-based; conditions: in vivo, read-out: Ratio TD50/ED50; procedure, shortened: as §5
Salmonella typhimurium [14] = test: Mutagenic activity in Salmonella typhimurium TA100 assessed as mutagenicity index at 40 ng/ml by Ames test; format: toxicity, organism-based; conditions: salmonella enterica subsp. enterica serovar typhimurium
Procedure, shortened: (§6)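 Ames TA100 liquid pre-incubation (minimal medium, 37 °C) and V. harveyi assay (BOSS medium, 30 °C); test at 40 ng/ml, triplicate. Mutagenic index = induced revertants / spontaneous revertants (DMSO control); M.I. ≥2 considered mutagenic.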

Vibrio harveyi [15] = test: Antimutagenic activity in Vibrio harveyi BB7XM assessed as inhibition of nitroquinoline-N-oxide-induced revertant colonies; format: functional
Procedure, shortened: (§7)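 Revertants induced by 4-nitroquinoline-N-oxide (final 40 ng/ml) with versus without test compound; TA100 at 37 °C, V. harveyi strains at 30 °C in BOSS medium. Three independent repetitions; inhibition % = 100 − (R1/R2 × 100); 25–40% moderate, ≥40% strong.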

Vibrio harveyi [16] = test: Mutagenic activity in Vibrio harveyi BB7XM assessed as mutagenicity index at 40 ng/ml; format: organism-based; conditions: in vivo; procedure, shortened: as §6
Vibrio harveyi [17] = test: Mutagenic activity in Vibrio harveyi BB7 assessed as mutagenicity index at 40 ng/ml; format: organism-based; conditions: in vivo; procedure, shortened: as §6
Vibrio harveyi [18] = test: Antimutagenic activity in Vibrio harveyi BB7 assessed as inhibition of nitroquinoline-N-oxide-induced revertant colonies; format: functional; procedure, shortened: as §7
Salmonella typhimurium [19] = test: Antimutagenic activity in Salmonella typhimurium TA100 assessed as inhibition of nitroquinoline-N-oxide-induced revertant colonies by Ames test; format: functional, Salmonella enterica subsp. enterica serovar Typhimurium; procedure, shortened: as §7

| SMILES | MED (Mus musculus [1]) | MED (Mus musculus [3]) | MTC (Mus musculus [4]) | Time (Mus musculus [5]) | minimal effective dose (Mus musculus [6]) | minimal effective dose (Mus musculus [7]) | Time (Mus musculus [8]) | MTC (Mus musculus [9]) | MED (Mus musculus [7]) | ED50 (Mus musculus [10]) | selectivity ratio [11] | TD50 [12] | MED (Mus musculus [6]) | also measured |
| --- | --- | --- | --- | --- | --- | --- | --- | --- | --- | --- | --- | --- | --- | --- |
| CCC1(C)CC(=O)NC1=O (centres undefined) [ETHOSUXIMIDE] | inactive | inactive | Non-toxic | 0.25 h | 100 mg/kg | 300 mg/kg | 0.25 h | Non-toxic | – | – | – | – | – | ED50 (Mus musculus [2]): > 500 mg/kg |
| CC1(c2ccccc2)CC(=O)N(CC(=O)N2CCN(c3cccc(Cl)c3Cl)CC2)C1=O (centres undefined) | inactive | inactive | Non-toxic | – | 300 mg/kg | – | – | Non-toxic | inactive | – | – | – | – | – |
| CC1(c2ccccc2)CC(=O)N(CC(=O)N2CCN(Cc3ccccc3)CC2)C1=O (centres undefined) | inactive | inactive | 300 mg/kg | 0.5 h | 100 mg/kg | 300 mg/kg | 0.5 h | 300 mg/kg | – | 96.5 mg/kg | 2.12 | 205 mg/kg | – | – |
| Cc1ccccc1N1CCN(C(=O)CN2C(=O)CC(C)(c3ccccc3)C2=O)CC1 (centres undefined) | inactive | inactive | Non-toxic | – | – | – | – | Non-toxic | inactive | – | – | – | inactive | – |
| CC1(c2ccccc2)CC(=O)N(CC(=O)N2CCN(c3ccccc3Cl)CC2)C1=O (centres undefined) | inactive | inactive | Non-toxic | 2 h | – | 100 mg/kg | 2 h | Non-toxic | – | 120 mg/kg | > 4.16 | > 500 mg/kg | inactive | – |
| CC1(c2ccccc2)CC(=O)N(CC(=O)N2CCN(c3ccc(Cl)cc3)CC2)C1=O (centres undefined) | inactive | inactive | Non-toxic | – | 300 mg/kg | 300 mg/kg | – | Non-toxic | – | – | – | – | – | – |
| COc1cccc(N2CCN(C(=O)CN3C(=O)CC(C)(c4ccccc4)C3=O)CC2)c1 (centres undefined) | inactive | inactive | Non-toxic | – | 100 mg/kg | – | – | Non-toxic | inactive | – | – | – | – | – |
| O=C1NC(=O)C(c2ccccc2)(c2ccccc2)N1 [PHENYTOIN] | – | – | 100 mg/kg | 1 h | – | – | 1 h | 100 mg/kg | inactive | > 500 mg/kg | – | 59.9 mg/kg | inactive | minimal effective dose (Mus musculus [1]): 30 mg/kg; ED50 (Mus musculus [2]): 6.65 mg/kg; minimal effective dose (Mus musculus [3]; CD-1, ip, read-out: MED): 30 mg/kg; selectivity ratio [13]: 5.56 |
| CC1(c2ccccc2)CC(=O)N(CC(=O)N2CCC(Cc3ccccc3)CC2)C1=O (centres undefined) | – | inactive | Non-toxic | 0.5 h | 100 mg/kg | – | 0.5 h | Non-toxic | inactive | 60 mg/kg | > 8.33 | > 500 mg/kg | – | Activity_index (Salmonella typhimurium [14]): 0.5; minimal effective dose (Mus musculus [1]): 300 mg/kg; inhibition (INH) (Vibrio harveyi [15]): 26%; Activity_index (Vibrio harveyi [16]): 1.6; Activity_index (Vibrio harveyi [17]): 1.5; inhibition (INH) (Vibrio harveyi [18]): 22%; inhibition (INH) (Salmonella typhimurium [19]): 5% |
